Data as given in ChEMBL document CHEMBL1240484, “New 4H-chromen-4-one and 2H-chromene derivatives as anti-picornavirus capsid-binders” (Bioorg Med Chem, 2010).

Experiments:
[1] = Cytotoxicity against human HeLa cells after 3 days by XTT assay; type: cell-based; conditions: read-out: TC50
In short: (§1)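 HeLa cells seeded at 2 × 10³ per well with twofold compound dilutions from the maximum soluble concentration, quadruplicate wells, 37 °C in 5% CO2 for 3 days until controls were confluent. Morphology also scored microscopically. MNTC is the highest dose with no toxicity or growth reduction.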

[2] = Cytotoxicity against human HeLa cells assessed as maximum non-cytotoxic concentration after 3 days by XTT assay; type: cell-based
In short: as §1, with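 “confluent. XTT added (final 0.15 mg/mL) for 4 h, absorbance read at 492 nm with 690 nm reference.” for “confluent.”, “microscopically. […]” for “microscopically.”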

[3] = system: rhinovirus A1B; assay: Antiviral activity against Human rhinovirus 1B infected in human HeLa cells after 3 days by plaque reduction assay; type: functional, organism-based; conditions: for IC50: Rhinovirus A, 72 h
In short: (§2)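 HeLa monolayers infected with ATCC HRV 14 or 1B at about 100 plaques per well, 1 h adsorption at 33 °C. Inoculum removed, then plaque overlay with fourfold drug dilutions from the MNTC. Three days at 33 °C, neutral red (0.2 mg/mL, PBS pH 7.4) staining and plaque count, triplicate wells. IC50 from log dose vs % reduction relative to mock-treated control. Otherwise % inhibition at MNTC is reported.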

[4] = Therapeutic index, ratio of TC50 for human HeLa cells to IC50 for HRV 1B; type: cell-based; conditions: read-out: TI
In short: (§3)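 Therapeutic index calculated as TC50 for HeLa cells (XTT, 3 days) divided by IC50 for plaque reduction of HRV 14 or HRV 1B in HeLa cells.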

[5] = system: rhinovirus B14; assay: Antiviral activity against Human rhinovirus 14 infected in human HeLa cells after 3 days by plaque reduction assay; type: functional, organism-based; conditions: for IC50: Rhinovirus B, 72 h; in short: as §2
[6] = Therapeutic index, ratio of TC50 for human HeLa cells to IC50 for HRV 14; type: cell-based; conditions: read-out: TI; in short: as §3
[7] = Cytotoxicity against human Hep2 cells assessed as maximum non-cytotoxic concentration after 3 days by XTT assay; type: cell-based, HEp-2
In short: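 Hep-2 cells grown in high-glucose DMEM, seeded at 2 × 10³ per well with twofold dilutions from the maximum soluble concentration, quadruplicate wells, 3 days at 37 °C in 5% CO2. XTT (final 0.15 mg/mL) for 4 h, read at 492/690 nm, plus microscopic scoring. MNTC is the highest dose causing no toxic effect or growth reduction.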

[8] = system: Enterovirus A71; assay: Antiviral activity against Human enterovirus 71 infected in human Hep2 cells after 2 days by plaque reduction assay; type: functional, organism-based; conditions: for IC50: Enterovirus A, HEp-2, 48 h; for Activity: HEp-2
In short: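 Inoculum removed, then plaque overlay with fourfold drug dilutions starting from the MNTC. Two days at 37 °C, neutral red (0.2 mg/mL in PBS pH 7.4) staining, plaques counted, triplicate wells. IC50 taken from log dose vs % plaque reduction.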

[9] = system: Enterovirus A71; assay: Antiviral activity against Human enterovirus 71 infected in human Hep2 cells at maximum non-cytotoxic concentration […] by plaque reduction assay; type: functional, HEp-2
[10] = system: rhinovirus B14; assay: Antiviral activity against Human rhinovirus 14 infected in human HeLa cells at maximum non-cytotoxic concentration after 3 days by plaque reduction assay; type: functional; in short: as §2

| Compound | IC50 [3] | IC50 [5] | IC50 [8] | CC50 at 72 h [1] | MNTC at 72 h [2] | Activity [3] | selectivity ratio [4] | Activity [5] | selectivity ratio [6] | MNTC at 72 h [7] | Activity [8] | inhibition (INH) [9] | inhibition (INH) [10] |
| --- | --- | --- | --- | --- | --- | --- | --- | --- | --- | --- | --- | --- | --- |
| C1=C(/C=C/C=C/c2ccccc2)COc2ccccc21 | 30.8 µM | 50 µM | > 50 µM | 100 µM | 50 µM | Dose-dependent effect | 3.24 | Dose-dependent effect | 2 | 50 µM | Dose-dependent effect | 29.5% | – |
| Clc1ccc(/C=C/C2=Cc3ccccc3OC2)cc1 | 0.4 µM | 18.4 µM | > 50 µM | 100 µM | 50 µM | Dose-dependent effect | 250 | Dose-dependent effect | 5.44 | 50 µM | Dose-dependent effect | 49.7% | – |
| Clc1ccc2c(c1)C=C(/C=C/C=C/c1ccccc1)CO2 | 6.27 µM | > 12.5 µM | > 12.5 µM | 25 µM | 12.5 µM | Dose-dependent effect | 3.99 | Dose-dependent effect | – | 12.5 µM | Dose-dependent effect | 25.4% | 37.2% |
| Clc1ccc(/C=C/C2=Cc3cc(Cl)ccc3OC2)cc1 | 7.13 µM | 8.28 µM | > 12.5 µM | 50 µM | 25 µM | Dose-dependent effect | 7.01 | Dose-dependent effect | 6.04 | 12.5 µM | Dose-dependent effect | 46.6% | – |
| Clc1ccc(C2CCc3cc(Cl)ccc3O2)cc1 (stereo unspecified) | – | – | – | – | – | – | – | – | – | 10 µM | – | – | – |
| Clc1ccc2c(c1)C=C(/C=C/c1ccccc1)CO2 | 11.2 µM | 11.2 µM | > 50 µM | 100 µM | 50 µM | Dose-dependent effect | 8.93 | Dose-dependent effect | 8.95 | 50 µM | Dose-dependent effect | 30.8% | – |
| Clc1ccc(/C=C/C=C/C2=Cc3cc(Cl)ccc3OC2)cc1 | 0.54 µM | > 6.25 µM | > 6.25 µM | 12.5 µM | 6.25 µM | Dose-dependent effect | 23.1 | Dose-dependent effect | – | 6.25 µM | Dose-dependent effect | 39.1% | 12.8% |
| Clc1ccc(/C=C/C=C/C2=Cc3ccccc3OC2)cc1 | 3.1 µM | > 3.12 µM | > 3.12 µM | 6.25 µM | 3.12 µM | Dose-dependent effect | 2 | Dose-dependent effect | – | 3.12 µM | Dose-dependent effect | 32.9% | 30.4% |
| O=c1c(/C=C/c2ccc(Cl)cc2)coc2ccc(Cl)cc12 | 2.19 µM | > 25 µM | > 25 µM | 50 µM | 25 µM | Dose-dependent effect | 22.2 | Dose-dependent effect | – | 25 µM | Dose-dependent effect | 35.7% | 24.1% |

The next lines start with results.

| IC50 [3] | IC50 [5] | IC50 [8] | Compound | CC50 at 72 h [1] | MNTC at 72 h [2] | Activity [3] | selectivity ratio [4] | Activity [5] | selectivity ratio [6] | MNTC at 72 h [7] | Activity [8] | inhibition (INH) [9] | inhibition (INH) [10] |
| --- | --- | --- | --- | --- | --- | --- | --- | --- | --- | --- | --- | --- | --- |
| 5.27 µM | 15 µM | > 25 µM | O=c1c(/C=C/C=C/c2ccccc2)coc2ccccc12 | 50 µM | 25 µM | Dose-dependent effect | 9.49 | Dose-dependent effect | 3.33 | 25 µM | Dose-dependent effect | 39.8% | – |
| 4.54 µM | 5.52 µM | > 25 µM | O=c1c(/C=C/c2ccc(Cl)cc2)coc2ccccc12 | 50 µM | 25 µM | Dose-dependent effect | 11 | Dose-dependent effect | 9.06 | 25 µM | Dose-dependent effect | 21.6% | – |
| 4.09 µM | 4.07 µM | > 25 µM | O=c1c(/C=C/C=C/c2ccc(Cl)cc2)coc2ccccc12 | 50 µM | 25 µM | Dose-dependent effect | 12.2 | Dose-dependent effect | 12.3 | 25 µM | Dose-dependent effect | 49.1% | – |
| 3.12 µM | 4.36 µM | > 50 µM | O=c1c(/C=C/c2ccccc2)coc2ccccc12 | > 200 µM | > 200 µM | Dose-dependent effect | > 64.2 | Dose-dependent effect | > 45.9 | 50 µM | Dose-dependent effect | 34.6% | – |
| 3.22 µM | > 25 µM | > 25 µM | O=c1c(/C=C/c2ccccc2)coc2ccc(Cl)cc12 | 50 µM | 25 µM | Dose-dependent effect | 15.5 | Dose-dependent effect | – | 25 µM | Dose-dependent effect | 37% | 33.1% |
| 1.6 µM | > 50 µM | > 50 µM | O=c1c(/C=C/C=C/c2ccccc2)coc2ccc(Cl)cc12 | 100 µM | 50 µM | Dose-dependent effect | 62.5 | Dose-dependent effect | – | 50 µM | Dose-dependent effect | 46.7% | 48.3% |
| 0.71 µM | > 3.12 µM | > 3.12 µM | O=c1c(/C=C/C=C/c2ccc(Cl)cc2)coc2ccc(Cl)cc12 | 6.25 µM | 3.12 µM | Dose-dependent effect | 8.8 | Dose-dependent effect | – | 3.12 µM | Dose-dependent effect | 46.6% | 36.2% |
